Source: PubChem BioAssay (Broad Institute)
SR-BI DiI-HDL act – SR-BI HDL lipid transfer activation | CHO ldlA[mSR-BI] cells, DiI-HDL uptake fluorescence, 3 h; 100 = double the neutral-control signal | 320,000 tested, 0.096% active | activation, % at 12.5 µM;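 active means mean replicate activation of at least 60% and every replicate at or above 60%; inconclusive means mean or all-replicate condition met, but not both; inactive means mean below 60% and not all replicates reaching 60%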;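 further: 0% = median plate neutral-control signal and 100% = twice that signal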
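system = CHO ldlA[mSR-BI] cells, LDL receptor-null, SR-BI overexpressing | medium = Ham's F12 with 0.5% BSA, HEPES 25 mM, pH 7.4 | probe or stimulus = DiI-HDL 10 µg/mL | compound dosing = single-point compound dose | incubation = compound exposure 3 h, 37 °C | technique = DiI fluorescence, bottom read | read-out = cell-associated DiI fluorescence as measure of HDL uptake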
dFosB activator – enhances mouse delta FosB homodimer DNA binding; P13346; AID 493131; 340,000 tested, 0.99% active; activation, % at 25 µM; purified delta FosB, TAMRA-CDK5 oligo fluorescence polarization; percent of positive-control signal above neutral wells;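 active means mean activation above about 17%, with every replicate also reaching it, limit read from the data, passing the limit was not always enough; inconclusive means only one of the two conditions met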
Target sequence (P13346 whole entry, looked up): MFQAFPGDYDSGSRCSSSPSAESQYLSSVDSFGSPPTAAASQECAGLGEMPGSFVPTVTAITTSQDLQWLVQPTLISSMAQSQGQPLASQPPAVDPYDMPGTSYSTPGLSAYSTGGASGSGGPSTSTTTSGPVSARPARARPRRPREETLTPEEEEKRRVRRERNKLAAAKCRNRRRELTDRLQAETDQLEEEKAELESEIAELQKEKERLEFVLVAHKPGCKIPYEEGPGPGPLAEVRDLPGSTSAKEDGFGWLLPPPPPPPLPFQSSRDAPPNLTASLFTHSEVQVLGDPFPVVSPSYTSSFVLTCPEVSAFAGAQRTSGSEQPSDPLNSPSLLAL
XiGFP reactiv – reactivates the inactive X chromosome in mouse fibroblasts. 360,000 tested, 0.055% active. XiGFP mouse fibroblasts, % GFP-positive cells imaging, 3 d; cells co-treated with 5-aza-dC sensitizer; scaled so ellipticine positive control = 100%. activation, % at 7.58 µM;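 active means mean normalized replicate activation at least 10% and every replicate at or above 10%; inconclusive means only one of the two criteria met; inactive means mean below 10% and not all replicates reach 10%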;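 further: 0% = median of on-plate neutral control wells and 100% = ellipticine 6 µM median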
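System: XiGFP fibroblasts, SV40-immortalized. Medium: DMEM plus 5-aza-dC sensitizer. Doses: single point. Timing: 3 d treatment, 15 min room-temperature fixation. Control set: ellipticine 6 µM.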
Ecoli rRNA inh – inhibits bacterial ribosomal RNA function over humanized ribosomes | E. coli WT GFP vs humanized-ribosome RFP mutants, fluorescence, 24 h; stronger effect = lower value; DMSO median 0, no signal -100 | GFP signal change (wild-type ribosome), % (concentration not given with the values) | 350,000 tested, 1.6% active | AID 720706;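 active means significant combined selectivity score with lowered wild-type GFP, culture density cut under 30%, mutant RFP and density less affected; inactive means any of these conditions unmet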
SR-BI DiI inh – blocks mouse SR-BI lipid uptake from DiI-HDL; Q61009; inhibition, % at 12.5 µM; 320,000 tested, 0.96% active; ldlA[mSR-BI] CHO cells, DiI-HDL uptake fluorescence, 3 h; AID 488896;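 active means mean replicate inhibition of at least 70% and a set share of replicates each scoring 70 or more; inconclusive means meets just one of the two criteria; inactive means fails both criteria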;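 further: 0% = median of neutral control wells and 100% = median of positive control wells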
PvdQ inh – blocks Pseudomonas aeruginosa PvdQ acylase activity; purified PvdQ acylase, fluorescence plate reader; inhibition, % at 10 µM; 340,000 tested, 0.063% active; in the data active means inhibition above about 30%, passing the limit was not always enough; inconclusive means no clear call, values can overlap the other calls;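 further: 0% = vehicle neutral wells and 100% = reference inhibitor wells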
* = called active by the depositor; ? = inconclusive; nt = no result shown. Rows were chosen to be rich in hits. Some 2.6% of all compounds tested hit in one or more screens of this group.

SMILES	SR-BI DiI-HDL act	dFosB activator	XiGFP reactiv	Ecoli rRNA inh	SR-BI DiI inh	PvdQ inh
COc1cc2c(cc1OC)C(c1ccc(-c3ccc(Cl)c(Cl)c3)o1)=NCC2	-70	52*	nt	nt	70	-6
O=C(NC(=S)NNC(=O)c1ccccc1O)c1cccs1	-114	3	0	-4	114*	10
COc1ccc(Nc2nc(-c3cccc([N+](=O)[O-])c3)nc3ccccc23)cc1	-88	-6	0	nt	88*	12
O=C(CN1C(=O)C2CCCCC2C1=O)Nc1cccc([N+](=O)[O-])c1 (configuration not stated)	-12	-5	0	1	12	7
CCOc1ccc(-n2c(=O)c3c(C)c(C)sc3n(CC(=O)NCc3ccco3)c2=O)cc1	13	8	nt	10	-13	-18
CC(=O)c1cccc(Nc2nc(-c3ccccc3)cs2)c1	-75	-6	0	6	75*	7
COc1cccc(-c2cc(C(=O)Nc3ccccc3SC)no2)c1	-26	5	nt	nt	26	5
Cc1nc(N2CCOCC2)nc(N2CCN(c3ccccc3)CC2)c1[N+](=O)[O-]	-78	4	nt	nt	78*	-9
CN(CC(=O)NCCc1ccc(F)cc1)Cc1cccs1	15	-10	0	-10	-15	4
Cc1ccccc1NC(=O)Nc1ccccc1C(N)=O	19	-11	0	20	-19	-5
O=C(Nc1ccc(NC(=O)c2ccccn2)cc1)C(=O)Nc1ccc2c(c1)OCCO2	-16	19*	0	5	16	-19
O=C(NCc1cccnc1)c1ccc(COc2ccccc2Br)o1	-5	-12	nt	-24*	5	1
COc1ccc(C2=NN(C(=O)c3ccncc3)C(c3ccccc3O)C2)cc1 (configuration not stated)	-21	-9	0	-40	21	-13
CC(=O)c1cccc(NC(=S)NCCCCc2ccccc2)c1	-48	4	0	-34*	48	13
COc1ccc(NC(=S)N(CCCN2CCCC2)Cc2cccn2Cc2ccc(Cl)cc2)cc1Cl	1	48*	0	-45	-1	-19
CCn1nc(NS(=O)(=O)c2ccccc2[N+](=O)[O-])c2cc3cccc(C)c3nc21	6	-8	0	-4	-6	-10
O=C(N/N=C\c1cc(Cl)ccc1O)c1ccc(S(=O)(=O)N2CCCCC2)cc1	-135	8	0	nt	135*	7
Cn1c(SCC(=O)Nc2ccccc2-c2ccccc2)nnc1-c1ccco1	-8	1	nt	-24*	8	2
COc1ccccc1NC(=O)N1CCCCN2[C@H](CO)[C@@H](c3ccc(C#Cc4ccccc4)cc3)[C@H]2C1	nt	nt	0	-34	nt	nt
COc1ccc(CCNC(=O)CCCn2c(=O)c3cccn3c3cccnc32)c(OC)c1	-71	-2	0	3	71*	-1
CCOC(=O)c1cccc(N2C(=O)C3C(C(=O)NC4CC4)C4(C)C=CC3(O4)C2C(=O)NC(C)(C)C)c1 (configuration not stated)	10	-4	nt	nt	-10	-8
COc1cc(C2Nc3cccc4cccc(c34)N2)cc(OC)c1O	-4	41*	nt	-64	4	-1
O=C(c1ccc2ccccc2c1)c1c[nH]cc1-c1ccccc1	-9	-11	nt	nt	9	-5
Cc1ccc(-c2[nH]nc(N)c2N=Nc2cccc(Cl)c2C)cc1	-84	-1	nt	nt	84*	-8
O=C(CSc1nc2ccccc2[nH]1)NC1CCCc2ccccc21 (configuration not stated)	13	-14	0	nt	-13	-5
SMILES	SR-BI DiI-HDL act	dFosB activator	XiGFP reactiv	Ecoli rRNA inh	SR-BI DiI inh	PvdQ inh
O=C(N[C@@H]1CC[C@H](CC(=O)N2CCOCC2)O[C@@H]1CO)c1ccc2c(c1)OCO2	nt	nt	0	-2	nt	nt
CN1CCN(CCCNc2nc3ccccc3c3nc(-c4ccccc4)nn23)CC1	nt	-28	0	-2	nt	2
O=C(Nc1cc(F)ccc1F)N1CCCCN2[C@@H](CO)[C@H](c3ccc(-c4cccnc4)cc3)[C@@H]2C1	nt	nt	0	-24*	nt	nt
CCc1cc2cc(C)c(C)cc2nc1SCC(=O)NNC(=O)c1ccco1	-75	-2	nt	-2	75*	4
O=S1(=O)c2c(F)cccc2OC(COc2ccccc2)CN1CCc1ccc(F)cc1 (configuration not stated)	-8	-3	0	1	8	-8
Cc1c(N=Nc2c(-c3ccc([N+](=O)[O-])cc3)[nH]n(C(N)=S)c2=O)cccc1[N+](=O)[O-]	-92	-3	0	4	92*	-6
C=C1c2cccc(OC)c2O[C@H](C(=O)OCC)[C@@H]1CC(CC)CCCC (some centres not stated)	-84	-4	0	12	84*	6
Nc1ccc(-c2cc3ccccc3oc2=O)cc1	-4	2	0	-3	4	5
COc1cccc(/C=N/NC(=O)c2c(C)nc3ccc(Br)cn23)c1O	-100	9	nt	nt	100*	-3
NC(=S)n1[nH]c(-c2ccc([N+](=O)[O-])cc2)c(N=Nc2cccc([N+](=O)[O-])c2)c1=O	-87	-14	0	1	87*	-2
CN(C)S(=O)(=O)N(CC(=O)N1CCC(Cc2ccccc2)CC1)c1ccccc1	-11	-3	0	-12	11	3
CC[n+]1c(/C=C/c2ccc(OC(C)=O)c(OC)c2)ccc2ccccc21	-23	-12	0	-14*	23	-10
CCN(CC)CCCN(C(=O)c1ccc(OC)cc1)c1nc(-c2ccc(OC)cc2)cs1	-11	-9	0	-35*	11	-13
COc1ccccc1/C=C\C(=O)NCC(=O)N/N=C/c1cccc(OC)c1O	6	30*	0	-10	-6	-17
CCOc1cc(/C=C/c2nc3ccccc3s2)ccc1OCC(=O)N1CCOCC1	-78	-17	0	nt	78*	-12
O=C(Nc1ccc(Cl)cc1)NN1CCCCCC1	-5	-3	2	-32	5	-10
COc1ccc(OC)c(Nc2nc(NCCCN(C)C)nc(N)c2[N+](=O)[O-])c1	-2	24*	0	1	2	-23
COc1ccc(C/C(N)=N/OC(=O)c2cccc([N+](=O)[O-])c2)cc1	-3	-4	0	2	3	0
CCOc1ccc(NC(=O)c2ccc3c(c2)N(Cc2ccc(F)cc2)C(=O)CS3=O)cc1 (configuration not stated)	-17	-6	0	-2	17	-17
CCc1cccc(NC(=O)CCC(=O)N2CCSc3ccccc32)c1	16	0	0	-24*	-16	-6
O=C(Nc1cccc(-c2csc(Nc3ccccc3)n2)c1)c1ccccc1	-77	-6	1	4	77*	-10
CCCCN(C(=O)c1cccc(-n2cccc2)c1)c1c(N)n(CCCC)c(=O)[nH]c1=O	21	-9	0	13	-21	-9
COc1ccc(C(=O)N2C[C@@H]3[C@H](c4ccccc42)[C@@H](CO)N3Cc2ccccc2)cc1	nt	nt	0	-6	nt	nt
